Experimental findings from ChEMBL document CHEMBL4619791, “3-Difluoroalkyl Quaternary Oxindoles Inhibit Macrophage Pyroptosis by Blocking Inflammasome Recruitment of Caspase-1” (ACS Med Chem Lett, 2020) are described below.

Active and inactive are the calls of the source. The calls are words filed in the database; no cut-off is given here. Some results are limits rather than exact numbers.

A short description of data set [1]: Toxicity in zebrafish embryo. Particulars: in vivo. Further details: species or system Danio rerio. The method in brief: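 Zebrafish embryos exposed to compound. EC100 is the concentration at which all treated embryos show early lethality, embryonic defects or developmental delay.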
For data set [2], the system named is J774.A1. Put plainly: Inhibition of pyroptosis in LPS-primed immortalized mouse […] cells assessed as reduction in nigericin-induced IL-beta secretion by imaging analysis. Format: functional.
Data set [3] deals with T1, Caspase-1 (Homo sapiens) (UniProt P29466).
T1 sequence (whole entry): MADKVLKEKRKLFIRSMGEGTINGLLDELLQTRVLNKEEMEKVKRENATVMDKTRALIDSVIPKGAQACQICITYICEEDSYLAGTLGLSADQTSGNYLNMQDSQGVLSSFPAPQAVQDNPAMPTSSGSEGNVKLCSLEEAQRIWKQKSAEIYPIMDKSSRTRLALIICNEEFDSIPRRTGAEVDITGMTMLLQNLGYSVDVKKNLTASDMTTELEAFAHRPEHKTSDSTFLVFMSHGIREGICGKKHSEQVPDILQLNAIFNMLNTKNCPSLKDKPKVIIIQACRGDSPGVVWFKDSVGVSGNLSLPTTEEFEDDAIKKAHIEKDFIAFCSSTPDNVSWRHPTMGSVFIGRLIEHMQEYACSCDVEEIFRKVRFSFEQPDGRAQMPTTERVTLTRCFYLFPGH
Put plainly: Inhibition of pronase-mediated caspase-1 degradation in HEK293 cell lysate at 5 uM measured after 30 mins by DARTS based Western blot analysis. Type of data set: cell-free. The essentials:
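DARTS assay: cell lysates pretreated with compound, then digested with different Pronase concentrations. Caspase-1 stability read by immunoblot against a histone H3 control.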
(Immunoblotting shows a protein as a band on a membrane.)

The test system of data set [4] is J774.A1. Nature of the data set: Inhibition of pyroptosis in LPS-primed immortalized mouse […] cells followed by subsequent nigericin stimulation by imaging analysis. Format: functional, cell-based.

Take `CN1C(=O)C(NC(=O)OC(C)(C)C)(C(F)(F)C(=O)c2ccccc2)c2ccccc21` (stereo not drawn): the EC100 in data set [1] is above 50 µM. Moreover, the Activity in data set [2] came to 232.64 pg/mL. In addition, in data set [3], the inhibition entry was “inactive”.

In data set [1], `CCOC(CN1C(=O)C(NC(=O)OC(C)(C)C)(C(F)(F)C(=O)c2ccc(OC)cc2)c2ccccc21)OCC` (stereo not drawn) came in with an EC100 above 50 µM. In data set [4], this compound gave an EC50 of 17.5 µM. In addition, the Activity in data set [2] was 202.6 pg/mL.

In data set [1], `CCOC(CN1C(=O)C(NC(=O)OC(C)(C)C)(C(F)(F)C(=O)c2ccccc2)c2ccccc21)OCC` (stereo not drawn) registered an EC100 of 50 µM. Moreover, in data set [4], the midpoint of the response, the EC50, lay at 9.5 µM. Also, the Activity in data set [2] is 222.04 pg/mL.

`CC(C)(C)OC(=O)NC1(C(F)(F)C(=O)c2ccccc2)C(=O)Nc2ccccc21` (stereo not drawn): in data set [1], the EC100 is above 50 µM. Besides, the Activity in data set [2] came out at 240.83 pg/mL.

On to `N#CC(C#N)C1(C(F)(F)C(=O)c2ccc(Cl)cc2)C(=O)Nc2ccccc21` (stereo not drawn), for which the EC100 in data set [1] is 20 µM. The Activity in data set [2] is 252.29 pg/mL.

A word on the EC50: it is the concentration at which the effect is half-maximal.
